Experimental data reported in ChEMBL document CHEMBL1212801, “Inhibitor resistance in the KPC-2 beta-lactamase, a preeminent property of this class A beta-lactamase” (Antimicrob Agents Chemother, 2010).
≈ marks a conversion by molar mass, not a printed value. Calls of active or inactive are those of the source. The calls are words filed in the database; no cut-off is given here.

What was measured:
[1] = test system: Escherichia coli str. K-12 substr. DH10B; assay: Ratio of Kinact to Km for Escherichia coli DH10B beta-lactamase KPC-2
[2] = test system: Escherichia coli str. K-12 substr. DH10B; assay: Ratio of Kcat to Kinact for Escherichia coli DH10B beta-lactamase KPC-2
[3] = test system: Escherichia coli str. K-12 substr. DH10B; assay: Inhibition of Escherichia coli DH10B beta-lactamase KPC-2 assessed as residual activity at 25 to 200 uM after 72 hrs by diode array spectrophotometry
[4] = test system: Escherichia coli str. K-12 substr. DH10B; assay: Km for Escherichia coli DH10B beta-lactamase KPC-2
[5] = test system: Escherichia coli str. K-12 substr. DH10B; assay: Inhibition of Escherichia coli DH10B beta-lactamase KPC-2 assessed as residual activity at 25 to 200 uM after 24 hrs by diode array spectrophotometry
[6] = test system: Escherichia coli str. K-12 substr. DH10B; assay: (§1) Activity at Escherichia coli DH10B beta-lactamase KPC-2 by diode array spectrophotometry
[7] = as §1; set-up: species or system Escherichia coli str. K-12 substr. DH10B
[8] = test system: Escherichia coli str. K-12 substr. DH10B; assay: Ratio of Kcat to Km for Escherichia coli DH10B beta-lactamase KPC-2
How it was run: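 Steady-state assay on a diode array spectrophotometer with 10 nM purified KPC-2 and substrates at 5–200 μM, in 10 mM PBS pH 7.4 at room temperature. Spontaneous imipenem hydrolysis was subtracted. Vmax and Km came from a nonlinear least-squares Michaelis-Menten fit.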

[9] = test system: Klebsiella pneumoniae; assay: Antimicrobial activity against Klebsiella pneumoniae 1534 harboring beta lactamase KPC-2 by CLSI method; type: functional
How it was run: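 […] agar dilution MICs per CLSI, using a Steers replicator spotting 10^4 CFU per spot. For clavulanic acid and sulbactam, ampicillin was fixed at 50 mg/liter while inhibitor was increased. Piperacillin-tazobactam was tested at 8:1. Test inhibitors were held at 4 mg/liter while piperacillin, imipenem or cefotaxime was increased.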

[10] = test system: Escherichia coli; assay: Antimicrobial activity against Escherichia coli DH10B harboring beta lactamase KPC-2 by CLSI method; conditions: K-12 DH10B
[11] = test system: Escherichia coli; assay: Antimicrobial activity against Escherichia coli DH10B by CLSI method; conditions: K-12 DH10B
[12] = test system: Escherichia coli str. K-12 substr. DH10B; assay: Inhibition of Escherichia coli DH10B beta-lactamase KPC-2 at 0.025 mM by UVD spectroscopy
[13] = test system: Escherichia coli str. K-12 substr. DH10B; assay: Inhibition of Escherichia coli DH10B beta-lactamase KPC-2 assessed as residual activity at 25 to 200 uM after 24 hrs by diode array spectrophotometry; values are per cent of control

Row | Compound | kinact/Km [1] [µM⁻¹ s⁻¹] | kcat/kinact [2] | Km [4] [µM] | kcat [6] [s⁻¹] | Ki [7] [µM] | kcat/Km [8] [µM/s] | MIC [9] [µg/mL] | MIC [10] [µg/mL] | MIC [11] [µg/mL] | further results
1 | O=C(O)[C@H]1/C(=C/CO)O[C@@H]2CC(=O)N21 | 0.0036 | 2500 | 8.4 | – | – | – | – | – | – | Activity [3]: 5%
2 | CC1(C)[C@H](C(=O)O)N2C(=O)C[C@H]2S1(=O)=O | 0.0012 | 1000 | 135 | – | – | – | – | – | – | Activity [5]: 50%
3 | C[C@]1(Cn2ccnn2)[C@H](C(=O)O)N2C(=O)C[C@H]2S1(=O)=O | 0.0025 | 500 | 78.5 | – | – | – | – | – | – | Activity [5]: 50%
4 | C[C@@H](O)[C@H]1C(=O)N2C(C(=O)O)=C(SCCNC=N)C[C@H]12 [IMIPENEM ANHYDROUS] | – | – | – | 19 | 19 | 1 | 8 (≈ 26.7 µM) | 8 (≈ 26.7 µM) | – | –
5 | CO/N=C(\C(=O)N[C@@H]1C(=O)N2C(C(=O)O)=C(COC(C)=O)CS[C@H]12)c1csc(N)n1 [CEFOTAXIME] | – | – | – | 78 | 120 | 0.6 | 16 (≈ 35.1 µM) | 8 (≈ 17.6 µM) | 0.06 (≈ 0.132 µM) | –
6 | CCN1CCN(C(=O)N[C@@H](C(=O)N[C@@H]2C(=O)N3[C@@H]2SC(C)(C)[C@@H]3C(=O)O)c2ccccc2)C(=O)C1=O [PIPERACILLIN] | – | – | – | 17 | 16 | 1.1 | 1020 (≈ 1980 µM) | 1020 (≈ 1980 µM) | 2 (≈ 3.86 µM) | –
7 | CC1(C)S[C@@H]2[C@H](NC(=O)[C@H](N)c3ccccc3)C(=O)N2[C@H]1C(=O)O [AMPICILLIN] | – | – | – | – | – | – | 8190 (≈ 23400 µM) | 4100 (≈ 11700 µM) | 1 (≈ 2.86 µM) | –
8 | O=C(O)C1=CSC2/C(=C\c3cc4n(n3)CSC4)C(=O)N12 (stereo not given) | 0.18 | 250 | 0.06 | – | – | – | – | – | – | inhibition [12]: Active; residual activity [13]: 20%
9 | O=C(Cc1cccs1)N[C@@H]1C(=O)N2C(C(=O)O)=C(/C=C/c3ccc([N+](=O)[O-])cc3[N+](=O)[O-])CS[C@H]12 [NITROCEFIN] | – | – | – | 30 | 5 | 6.4 | – | – | – | –
